Published values collected from several papers.
Route: oral

C=CC(=O)Nc1cc(Nc2nccc(Nc3cc(Cl)c(F)cc3C(C)(C)O)n2)c(OC)cc1N1CC[C@@H](N(C)C)C1 — bioavailability (beagle dog; plasma; 1 mg/kg): 48.8%
N#C[C@@]1(c2ccc3c(N)ncnn23)O[C@H](CO)[C@@H](O)[C@H]1O — bioavailability (dog; plasma; 5 mg/kg): 92%
CC#Cc1cncc(-c2ccc3c(c2)[C@@]2(N=C(C)C(N)=N2)[C@]2(CC[C@H](OC)CC2)C3)c1 — bioavailability (male beagle dog; plasma; 3 µmol/kg): 80%
Cc1cc(Nc2ccc(S(F)(F)(F)(F)F)cc2)n2nc(C(C)(F)F)nc2n1 — bioavailability (male beagle dog; plasma): ~20%
Oc1c(-n2ccnn2)cnn1-c1cc(N2CCOCC2)ncn1 — bioavailability (female dog; plasma; 1.5 mg/kg): 71%
C#Cc1cnc2nc(O)n(C(CC)CC)c2n1 — bioavailability (male beagle dog; plasma; 1 mg/kg): > 90%
Fc1ccc(Nc2n[nH]c3cccnc23)cc1Cl — bioavailability (dog; plasma): 36%
O=C(NCCN1CCCC1)c1cc(-c2ccc(CN3CCOCC3)cc2)nc2ccc(F)cc12 — bioavailability (male beagle dog; blood; 3 mg/kg): 46%
COc1ccc2c(c1OCc1ccccc1)C[C@@H](C(=O)O)N(C(=O)C(c1ccccc1)c1ccccc1)C2 — bioavailability (male beagle dog; plasma; 3 mg/kg): 39%
